Source: ChEMBL document CHEMBL4428054, “Synthesis of Fluorescent Binaphthyl Amines That Bind c-MYC G-Quadruplex DNA and Repress c-MYC Expression” (J Med Chem, 2016)
pIC50, pKd: −log10 of the molar value. Calls of active or inactive are those of the source. No cut-off for these calls is given here.

Experiments:
[1] = test system: Quadruplex DNA; experiment: Effect on parallel topology of c-MYC G-quadruplex (unknown origin) at 0 to 5 equivalent by CD spectroscopy; format: nucleic-acid assay; details: unidentified
[2] = test system: HeLa; experiment: Cytotoxicity against human HeLa cells incubated for 24 hrs by MTT assay; format: functional, cell-based
In short: (§1)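 MTT growth-inhibition assay in HeLa, A549 and mouse C2C12 cells. Cells given 0.1% DMSO served as control. IC50 values were reported.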

[3] = test system: dsDNA; experiment: Stabilization of 5'-FAM and 3'-TAMRA-labeled dsDNA (unknown origin) assessed as change in melting temperature at 1 uM by FRET assay; format: nucleic-acid assay
In short: (§2)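 FRET melting of dual-labelled (5′-FAM/3′-TAMRA) promoter quadruplexes or duplex in 60 mM potassium cacodylate buffer, pH 7.4. ΔTm is taken against ligand-free Tm. The ligand was tested across a concentration series. Maximum measurable Tm is 93 °C.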

[4] = test system: Quadruplex DNA; experiment: Stabilization of c-MYC G-quadruplex in human HeLa cells assessed as reduction in c-MYC mRNA level at 5 uM incubated for 24 hrs by RT-PCR method; format: cell-based; set-up: scale not given: the % may be the effect or the level left
In short: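 qRT-PCR on HeLa cells treated 24 h at 1.0, 2.5 or 5.0 μM. c-MYC mRNA was normalised to GAPDH and compared with 0.1% DMSO-treated control.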

[5] = test system: Quadruplex DNA; experiment: Stabilization of 5'-FAM and 3'-TAMRA-labeled c-KIT2 G-quadruplex (unknown origin) assessed as change in melting temperature at 1 uM by FRET assay; format: nucleic-acid assay; details: unidentified; in short: as §2
[6] = test system: HeLa; experiment: Induction of apoptosis in human HeLa cells assessed as necrotic cells level at 5 uM incubated for 24 hrs by Annexin V-FITC staining based flow cytometry (reference value: 0.1%); format: functional
[7] = test system: Quadruplex DNA; experiment: Stabilization of 5'-FAM and 3'-TAMRA-labeled c-KIT1 G-quadruplex (unknown origin) assessed as change in melting temperature at 1 uM in presence of 100 nM to 10 uM dsDNA by FRET assay; format: nucleic-acid assay; details: unidentified
[8] = test system: HeLa; experiment: Induction of apoptosis in human HeLa cells assessed as viable cell level at 5 uM incubated for 24 hrs by Annexin V-FITC staining based flow cytometry; format: functional
[9] = Drug localization in nucleus of human HeLa cells at 5 uM incubated for 2 hrs by fluorescence microscopy; format: ADME, subcellular
In short: (§3)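 Intrinsic ligand fluorescence imaged by fluorescence microscopy in HeLa cells after 2 h at 5.0 μM. Merged images were used to assign nuclear versus cytoplasmic localisation.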

[10] = test system: unidentified; experiment: Selectivity for 5'-FAM and 3'-TAMRA-labeled c-MYC G-quadruplex (unknown origin) over 5'-FAM and 3'-TAMRA-labeled c-KIT2 G-quadruplex (unknown origin)
[11] = molecular target: Quadruplex DNA; experiment: Binding affinity to pre-annealed k-RAS G-quadruplex (unknown origin) in 100 mM KCl, 10 mM Tris.HCl at pH 7.4 by fluorescence spectroscopy relative to untreated control; format: nucleic-acid assay, unidentified
In short: (§4)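 Fluorescence titration in 100 mM KCl, 10 mM Tris·HCl, pH 7.4. Excitation was 350 nm and emission was read at the 430 nm maximum. Ligand (1 μM for c-MYC) was titrated with increasing quadruplex or ds DNA, up to 20 equiv. Change in intensity was scored, and Kd was derived from the titration curves.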

[12] = test system: Quadruplex DNA; experiment: Binding affinity to pre-annealed c-MYC G-quadruplex (unknown origin) assessed as hypochromacity at 20 uM in 10 mM Tris.HCl buffer containing 100 mM KCl at pH 7.4 by UV/Visible spectroscopy; format: nucleic-acid assay; details: unidentified
In short: (§5)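 UV–vis titration of 20 μM ligand with preannealed c-MYC quadruplex (0–1.4 equiv) in 100 mM KCl, 10 mM Tris·HCl, pH 7.4. Hypochromicity was followed at the 362 nm ligand band, because the 298 nm band overlaps DNA absorbance. Kd was fitted with the Hill 1 equation.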

[13] = test system: HeLa; experiment: Effect on GAPDH mRNA expression in human HeLa cells at 1 to 5 uM incubated for 24 hrs by RT-PCR method; format: ADME, cell-based
[14] = test system: unidentified; experiment: Selectivity for 5'-FAM and 3'-TAMRA-labeled c-MYC G-quadruplex (unknown origin) over 5'-FAM and 3'-TAMRA-labeled k-RAS G-quadruplex (unknown origin)
[15] = test system: Quadruplex DNA; experiment: Stabilization of 5'-FAM and 3'-TAMRA-labeled c-MYC G-quadruplex (unknown origin) assessed as change in melting temperature at 3 uM by FRET assay; format: nucleic-acid assay; details: unidentified; in short: as §2
[16] = test system: Quadruplex DNA; experiment: Binding affinity to c-MYC G-quadruplex (unknown origin) assessed as induction of line broadening of imino protons by 1H-NMR spectroscopy; format: nucleic-acid assay; details: unidentified
In short: (§6)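 1D 1H NMR of c-MYC quadruplex DNA at different ligand:DNA ratios, monitoring imino and aromatic regions against partial signal assignments. Chemical shift perturbation or line broadening was noted separately at ratios below 1 and at ratios of 1 or above.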

[17] = test system: HeLa; experiment: Induction of apoptosis in human HeLa cells assessed as late apoptotic cells level at 5 uM incubated for 24 hrs by Annexin V-FITC staining based flow cytometry (reference value: 0.8%); format: functional
[18] = test system: Quadruplex DNA; experiment: Stabilization of c-MYC G-quadruplex in human HeLa cells assessed as reduction in c-MYC mRNA level at 5 uM incubated for 24 hrs by Western blot method; format: cell-based; set-up: scale not given: the % may be the effect or the level left; details: in the assay text read “c-MYC protein level” for “c-MYC mRNA level”
In short: (§7)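 Western blot of HeLa lysates after 24 h at 1, 2.5 or 5 μM, with DMSO control. c-MYC was probed, GAPDH served as loading control, and bands were quantified by densitometry.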

[19] = test system: Quadruplex DNA; experiment: Stabilization of 5'-FAM and 3'-TAMRA-labeled k-RAS G-quadruplex (unknown origin) assessed as change in melting temperature at 1 uM in presence of 100 nM to 10 uM dsDNA by FRET assay; format: nucleic-acid assay; details: unidentified
[20] = test system: Quadruplex DNA; experiment: Stabilization of 5'-FAM and 3'-TAMRA-labeled k-RAS G-quadruplex (unknown origin) assessed as change in melting temperature at 1 uM by FRET assay; format: nucleic-acid assay; details: unidentified; in short: as §2
[21] = test system: HeLa; experiment: Effect on GAPDH protein expression in human HeLa cells at 1 to 5 uM incubated for 24 hrs by Western blot method; format: ADME, cell-based; in short: as §7
[22] = test system: Quadruplex DNA; experiment: Stabilization of 5'-FAM and 3'-TAMRA-labeled c-MYC G-quadruplex (unknown origin) assessed as change in melting temperature at 1 uM by FRET assay; format: nucleic-acid assay; details: unidentified; in short: as §2
[23] = test system: dsDNA; experiment: Stabilization of 5'-FAM and 3'-TAMRA-labeled dsDNA (unknown origin) assessed as change in melting temperature at 5 uM by FRET assay; format: nucleic-acid assay; in short: as §2
[24] = molecular target: Quadruplex DNA; experiment: Binding affinity to pre-annealed c-MYC G-quadruplex (unknown origin) in 100 mM KCl, 10 mM Tris.HCl at pH 7.4 by fluorescence spectroscopy relative to untreated control; format: nucleic-acid assay, unidentified; in short: as §4
[25] = test system: HeLa; experiment: Cell cycle arrest in human HeLa cells assessed as accumulation at subG1 phase at 5 uM incubated for 24 hrs by propidium iodide staining based flow cytometry (reference value: 2.2%); format: functional
[26] = test system: Quadruplex DNA; experiment: Binding affinity to pre-annealed c-MYC G-quadruplex (unknown origin) assessed as increase in fluorescence intensity at 1 uM in 100 mM KCl, 10 mM Tris.HCl at pH 7.4 by fluorescence spectroscopy relative to untreated control; format: nucleic-acid assay; details: unidentified; in short: as §4
[27] = test system: Quadruplex DNA; experiment: Binding affinity to c-MYC G-quadruplex (unknown origin) assessed as induction of chemical shift perturbations of imino protons by 1H-NMR spectroscopy; format: nucleic-acid assay; details: unidentified; in short: as §6
[28] = molecular target: Quadruplex DNA; experiment: Binding affinity to pre-annealed c-KIT2 G-quadruplex (unknown origin) in 100 mM KCl, 10 mM Tris.HCl at pH 7.4 by fluorescence spectroscopy relative to untreated control; format: nucleic-acid assay, unidentified; in short: as §4
[29] = test system: C2C12; experiment: Cytotoxicity against mouse C2C12 cells incubated for 24 hrs by MTT assay; format: cell-based; details: C2C12, 24 h; in short: as §1
[30] = molecular target: Quadruplex DNA; experiment: Binding affinity to pre-annealed c-MYC G-quadruplex (unknown origin) in 10 mM Tris.HCl buffer containing 100 mM KCl at pH 7.4 by UV/Visible spectroscopy; format: nucleic-acid assay, unidentified; in short: as §5
[31] = test system: dsDNA; experiment: Binding affinity to 20 equivalents of dsDNA (unknown origin) in 100 mM KCl, 10 mM Tris.HCl at pH 7.4 by fluorescence spectroscopy relative to untreated control; format: nucleic-acid assay; in short: as §4
[32] = test system: Quadruplex DNA; experiment: Stabilization of 5'-FAM and 3'-TAMRA-labeled c-KIT2 G-quadruplex (unknown origin) assessed as change in melting temperature at 1 uM in presence of 100 nM to 10 uM dsDNA by FRET assay; format: nucleic-acid assay; details: unidentified
[33] = test system: Quadruplex DNA; experiment: Stabilization of 5'-FAM and 3'-TAMRA-labeled c-MYC G-quadruplex (unknown origin) assessed as change in melting temperature at 1 uM in presence of 100 nM to 10 uM dsDNA by FRET assay; format: nucleic-acid assay; details: unidentified
[34] = test system: dsDNA; experiment: Binding affinity to dsDNA (unknown origin) in 10 mM Tris.HCl buffer containing 100 mM KCl at pH 7.4 by UV/Visible spectroscopy; format: nucleic-acid assay
[35] = test system: HeLa; experiment: Cell cycle arrest in human HeLa cells assessed as accumulation at S phase at 5 uM incubated for 24 hrs by propidium iodide staining based flow cytometry (reference value: 10.8%); format: functional
[36] = test system: Quadruplex DNA; experiment: Stabilization of 5'-FAM and 3'-TAMRA-labeled c-KIT1 G-quadruplex (unknown origin) assessed as change in melting temperature at 1 uM by FRET assay; format: nucleic-acid assay; details: unidentified; in short: as §2
[37] = test system: HeLa; experiment: Cell cycle arrest in human HeLa cells assessed as accumulation at G2/M phase at 5 uM incubated for 24 hrs by propidium iodide staining based flow cytometry (reference value: 25.5%); format: functional
[38] = molecular target: Quadruplex DNA; experiment: Binding affinity to pre-annealed c-KIT1 G-quadruplex (unknown origin) in 100 mM KCl, 10 mM Tris.HCl at pH 7.4 by fluorescence spectroscopy relative to untreated control; format: nucleic-acid assay, unidentified; in short: as §4
[39] = Drug localization in cytoplasm of human HeLa cells at 5 uM incubated for 2 hrs by fluorescence microscopy; format: ADME, subcellular; in short: as §3
[40] = test system: HeLa; experiment: Induction of apoptosis in human HeLa cells assessed as early apoptotic cells level at 5 uM incubated for 24 hrs by Annexin V-FITC staining based flow cytometry (reference value: 1.1%); format: functional
[41] = Selectivity for 5'-FAM and 3'-TAMRA-labeled c-MYC G-qudaruplex (unknown origin) over 5'-FAM and 3'-TAMRA-labeled c-KIT1 G-qudaruplex (unknown origin)
[42] = test system: A549; experiment: Cytotoxicity against human A549 cells incubated for 24 hrs by MTT assay; format: functional, cell-based; details: A549, 24 h; in short: as §1
[43] = test system: HeLa; experiment: Cell cycle arrest in human HeLa cells assessed as accumulation at G0/G1 phase at 5 uM incubated for 24 hrs by propidium iodide staining based flow cytometry (reference value: 61.5%); format: functional

CN(C)CCCNC(=O)c1ccc(Nc2ccc(-c3ccc(Nc4ccc(C(=O)NCCCN(C)C)cc4)c4ccccc34)c3ccccc23)cc1
Activity [1]: inactive | pIC50 [2]: 5.14 | ΔTm [3]: 1 °C | Activity [4]: 27% | ΔTm [5]: 7 °C | Activity [6]: 0.5% | Activity [7]: Active | Activity [8]: Active | Drug uptake [9]: Active | Selectivity ratio [10]: 3 to 5 | pKd [11]: 4.89 | Activity [12]: 18% | Activity [13]: Non-Toxic | Selectivity ratio [14]: 3 to 5 | ΔTm [15]: 23 °C | Activity [16]: Active | Activity [17]: 3.6% | Activity [18]: 36% | Activity [19]: Active | ΔTm [20]: 18 °C | Activity [21]: Non-Toxic | ΔTm [22]: 15 °C | Activity [23]: inactive | pKd [24]: 4.67 | Activity [25]: 39.2% | fold change (FC) [26]: 1.2 | Activity [27]: Active | pKd [28]: 4.85 | pIC50 [29]: ≤ 4.40 | pKd [30]: 4.65 | Activity [31]: inactive | Activity [32]: Active | Activity [33]: Active | Activity [34]: inactive | Activity [35]: 5.3% | ΔTm [36]: 9 °C | Activity [37]: 8.6% | pKd [38]: 4.71 | Drug uptake [39]: Active | Activity [40]: 37.9% | Selectivity ratio [41]: 3 to 5 | pIC50 [42]: ≤ 4.40 | Activity [43]: 46.9%
